In paper PMC12531995 (RSC Advances, 2025):
Marks after values point to notes of the source that are not given here.

Tests used:
[1] = system: carrageenan-induced paw edema in rats; conditions: cited from earlier work
[2] = system: pilocarpine-induced seizures in mice; assay: Pilocarpine-induced seizure; assay type: in vivo
Method in brief: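 Male mice, n = 10 per group. Vehicle (0.5% CMC) or test compound (20 mg kg−1) given orally 30 min before pilocarpine (300 mg kg−1, i.p.) to induce status epilepticus. Valproic acid reference was 300 mg kg−1 orally, 30 min prior. Non-epileptic controls got vehicle only. Scored latency to forelimb clonus (stage 3), severity at 30, 60, 90 and 120 min, and 24 h survival. Mean ± SD.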

[3] = system: PTZ-induced seizures in mice; assay: Pentylenetetrazol; assay type: in vivo; conditions: Mus musculus, po, 24 h, read-out: 24 h mortality
Method in brief: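 Mice were randomised into ten groups of ten. Animals were dosed orally, with 0.5% carboxymethyl cellulose as the negative-control vehicle. Seizures were then induced by intraperitoneal pentylenetetrazol at a convulsive dose of 85 mg kg−1.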

Structure (SMILES)	Paw thickness difference, 1st hour ([1]; 1st hour post-carrageenan, oral, mean ± SD, n = 6) [mm]	Percentage of inhibition of paw thickness, 1st hour ([1]; 1st hour, vs carrageenan group) [%]	Paw thickness difference, 2nd hour ([1]; 2nd hour post-carrageenan, oral, mean ± SD, n = 6) [mm]	Percentage of inhibition of paw thickness, 2nd hour ([1]; 2nd hour, vs carrageenan group) [%]	Paw thickness difference, 3rd hour ([1]; 3rd hour post-carrageenan, oral, mean ± SD, n = 6) [mm]	Percentage of inhibition of paw thickness, 3rd hour ([1]; 3rd hour, vs carrageenan group) [%]	Paw thickness difference, 4th hour ([1]; 4th hour post-carrageenan, oral, mean ± SD, n = 6) [mm]	Percentage of inhibition of paw thickness, 4th hour ([1]; 4th hour, vs carrageenan group) [%]	Paw thickness difference, 5th hour ([1]; 5th hour post-carrageenan, oral, mean ± SD, n = 6) [mm]	Percentage of inhibition of paw thickness, 5th hour ([1]; 5th hour, vs carrageenan group) [%]	weight gain (paw) ([1]; 5 hour mark) [%]	Paw weight increase ([1]; right vs left paw, mean ± SD, n = 6)	24 h Survival ([2]; compounds 20 mg kg^−1, valproic acid 300 mg kg^−1 orally, mice n = 10) [%]	Onset (latency to forelimb clonus, stage 3) ([2]; mice n = 10, compounds 20 mg kg^−1 orally, valproic acid 300 mg kg^−1 orally, 30 minutes before pilocarpine 300 mg kg^−1 i.p., mean ± SD)	Reduction of final seizure severity ([2]; vs pilocarpine group, 120 min) [%]	mortality at 20 mg/kg [3] [%]
Cc1ccc(-c2cc(C(F)(F)F)nn2-c2ccc(S(N)(=O)=O)cc2)cc1 [Celecoxib]	1.4 ± 0.38	29.31	2.36 ± 0.51	28.34	2.83 ± 0.43	33	3.01 ± 0.57	40.39	3.10 ± 0.23	41.65	68.15	29.95 ± 2.20^ab %	–	–	–	–
CCCC(CCC)C(=O)O [Valproic acid (VI), valproic acid]	–	–	–	–	–	–	–	–	–	–	–	–	60	10.65 ± 0.52^a mins	60	30
